pIC50: −log10 of the molar value.
Experiments:
[1] = target: T1, Estrogen receptor (Homo sapiens) (UniProt P03372); assay: Downregulation of ERalpha expression in human MCF7 cells at 3 uM after 6 hrs by Western blot method relative to lamin B; assay type: cell-based
T1 sequence (whole entry): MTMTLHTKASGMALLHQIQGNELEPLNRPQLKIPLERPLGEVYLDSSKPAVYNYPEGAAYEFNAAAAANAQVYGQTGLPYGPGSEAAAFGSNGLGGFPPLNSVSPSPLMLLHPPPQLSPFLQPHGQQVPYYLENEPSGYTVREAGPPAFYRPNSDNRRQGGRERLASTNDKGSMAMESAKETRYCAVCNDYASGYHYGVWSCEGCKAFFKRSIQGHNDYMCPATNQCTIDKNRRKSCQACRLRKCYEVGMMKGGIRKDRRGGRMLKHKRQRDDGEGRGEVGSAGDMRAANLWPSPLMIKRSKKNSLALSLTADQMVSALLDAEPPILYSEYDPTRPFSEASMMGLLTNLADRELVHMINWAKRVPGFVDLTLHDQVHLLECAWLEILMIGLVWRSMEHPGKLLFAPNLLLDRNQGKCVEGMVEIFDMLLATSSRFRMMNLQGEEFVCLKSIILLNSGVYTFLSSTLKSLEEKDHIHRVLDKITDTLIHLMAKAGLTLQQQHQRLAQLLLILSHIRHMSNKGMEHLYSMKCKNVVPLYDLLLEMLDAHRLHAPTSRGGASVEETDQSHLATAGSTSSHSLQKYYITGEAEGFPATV
How it was run: (§1)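 MCF-7 cells kept in DMEM with 10% FBS, kanamycin and 10 μg/mL insulin, then exposed to compounds for 6 h. Lysates made in SDS buffer (0.1 M Tris-HCl pH 8.0, 10% glycerol, 1% SDS), boiled, BCA-normalized and run on SDS-PAGE. Blots probed with anti-ERα, AR, AhR or VDR and β-actin or lamin B. Chemiluminescence quantified as target/loading-protein ratio; means ± S.E., n=3.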

Estrogen receptor = target: T2, Estrogen receptor (Homo sapiens, UniProt P03372); assay: Displacement of Fluormone ES2 Green from full-length untagged human ERalpha expressed in insect cells after 2 hrs by fluorescence polarization assay
T2 sequence (P03372 whole entry): T1 sequence (whole entry)

[2] = target: T3, Androgen receptor (Homo sapiens) (UniProt P10275); assay: Downregulation of androgen receptor expression in human MCF7 cells at 10 uM after 6 hrs in presence of proteasome inhibitor MG132 by Western blot method relative to lamin B; assay type: cell-based; how it was run: as §1
T3 sequence (whole entry): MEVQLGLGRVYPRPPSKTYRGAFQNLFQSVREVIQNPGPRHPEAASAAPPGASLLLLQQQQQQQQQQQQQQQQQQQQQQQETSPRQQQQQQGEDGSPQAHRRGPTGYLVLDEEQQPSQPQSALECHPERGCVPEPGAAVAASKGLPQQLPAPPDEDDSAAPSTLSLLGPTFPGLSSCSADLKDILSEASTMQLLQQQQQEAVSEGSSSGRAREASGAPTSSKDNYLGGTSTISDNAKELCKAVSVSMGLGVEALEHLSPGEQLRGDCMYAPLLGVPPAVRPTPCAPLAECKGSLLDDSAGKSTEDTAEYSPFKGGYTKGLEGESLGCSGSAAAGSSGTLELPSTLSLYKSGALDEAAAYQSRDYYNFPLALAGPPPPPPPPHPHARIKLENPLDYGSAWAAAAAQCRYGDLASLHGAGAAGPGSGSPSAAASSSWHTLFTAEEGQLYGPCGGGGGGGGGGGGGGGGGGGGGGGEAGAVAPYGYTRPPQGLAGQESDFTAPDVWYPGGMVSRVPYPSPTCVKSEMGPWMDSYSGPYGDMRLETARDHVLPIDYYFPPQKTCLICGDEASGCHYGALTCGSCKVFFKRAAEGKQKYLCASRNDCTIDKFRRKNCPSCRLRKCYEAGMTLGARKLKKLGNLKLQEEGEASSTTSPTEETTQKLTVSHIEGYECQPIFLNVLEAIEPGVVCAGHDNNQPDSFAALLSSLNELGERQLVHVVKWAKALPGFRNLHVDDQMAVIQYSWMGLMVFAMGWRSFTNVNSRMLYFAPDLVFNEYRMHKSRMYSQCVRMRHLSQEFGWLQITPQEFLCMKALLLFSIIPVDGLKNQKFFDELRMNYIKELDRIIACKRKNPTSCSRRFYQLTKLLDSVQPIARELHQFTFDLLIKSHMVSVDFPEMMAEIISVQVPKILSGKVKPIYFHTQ

[3] = target: T1, Estrogen receptor (Homo sapiens); assay: Downregulation of ERalpha expression in human MCF7 cells at 10 uM after 6 hrs in presence of proteasome inhibitor MG132 by Western blot method relative to lamin B; assay type: cell-based; how it was run: as §1
[4] = target: T4, Vitamin D3 receptor (Homo sapiens) (UniProt P11473); assay: Downregulation of VDR expression in human MCF7 cells at 1 uM after 6 hrs in presence of proteasome inhibitor MG132 by Western blot method relative to lamin B; assay type: cell-based; how it was run: as §1
T4 sequence (whole entry): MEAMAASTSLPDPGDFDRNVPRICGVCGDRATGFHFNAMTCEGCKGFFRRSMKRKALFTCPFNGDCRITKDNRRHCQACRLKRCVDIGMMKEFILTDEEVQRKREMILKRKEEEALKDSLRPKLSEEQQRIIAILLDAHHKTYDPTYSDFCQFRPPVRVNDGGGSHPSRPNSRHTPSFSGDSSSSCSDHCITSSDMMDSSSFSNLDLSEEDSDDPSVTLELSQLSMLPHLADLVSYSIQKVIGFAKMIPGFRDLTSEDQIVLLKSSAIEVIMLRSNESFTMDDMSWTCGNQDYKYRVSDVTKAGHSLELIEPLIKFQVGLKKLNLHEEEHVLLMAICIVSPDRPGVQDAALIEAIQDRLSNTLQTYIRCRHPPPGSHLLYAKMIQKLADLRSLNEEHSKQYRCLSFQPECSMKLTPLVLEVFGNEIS

[5] = target: T3, Androgen receptor (Homo sapiens); assay: Downregulation of androgen receptor expression in human MCF7 cells at 1 uM after 6 hrs by Western blot method relative to lamin B; assay type: cell-based; how it was run: as §1
[6] = target: T3, Androgen receptor (Homo sapiens); assay: Downregulation of androgen receptor expression in human MCF7 cells at 3 uM after 6 hrs in presence of proteasome inhibitor MG132 by Western blot method relative to lamin B; assay type: cell-based; how it was run: as §1
[7] = target: T1, Estrogen receptor (Homo sapiens); assay: Downregulation of ERalpha expression in human MCF7 cells at 1 uM after 6 hrs by Western blot method relative to beta-actin; assay type: cell-based; how it was run: as §1
[8] = target: T3, Androgen receptor (Homo sapiens); assay: Downregulation of androgen receptor expression in human MCF7 cells at 3 uM after 6 hrs by Western blot method relative to lamin B; assay type: cell-based; how it was run: as §1
[9] = target: T1, Estrogen receptor (Homo sapiens); assay: Downregulation of ERalpha expression in human MCF7 cells at 3 uM after 6 hrs by Western blot method relative to beta-actin; assay type: cell-based; how it was run: as §1

Compound: CCCCCCCCCCNCCOc1ccc(C(CCC)(CCC)c2ccc(O)c(C)c2)cc1C
- Activity [1]: 47 to 59%
- pIC50 (Estrogen receptor): 8.31
- Activity [2]: 77%
- Activity [3]: 105%
- Activity [4]: 98%
- Activity [5]: 94%
- Activity [6]: 78%
- Activity [7]: 76%
- Activity [8]: 106%
- Activity [9]: 57%

Reference: ChEMBL document CHEMBL4138058, “Design and synthesis of novel selective estrogen receptor degradation inducers based on the diphenylheptane skeleton” (Medchemcomm, 2017)
